According to PMC3993921 (Inorganic Chemistry, 2014):
Entries after “also recorded” stand apart in the source; their conditions may differ.

Legend:
[1] = tested on: human cervical epitheloid carcinoma (HeLa) cells; experiment: Growth inhibition of HeLa cells; assay type: cell-based; conditions: read-out: HeLa IC50, MTT after 7 d, triplicate
How it was run: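 Seeded at 1 × 10^4 cells/well, 1 h, then test compound 0–100 μM for 7 d. Freshly prepared MTT (5 mg/mL) added for 4 h, absorbance read at 570 nm (reference 630 nm). Triplicate, averaged; IC50 = 50% growth inhibition.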

[2] = tested on: unstimulated normal cells (resting lymphocytes, PBMC); experiment: Growth inhibition of normal cells: resting lymphocytes; assay type: cell-based; conditions: read-out: lymph (resting) IC50; resting human lymphocytes (PBMC), MTT, 3 d
How it was run: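 Human lymphocytes (PBMCs) from preservative-free heparinised peripheral blood, left unstimulated (no PHA-P), run like the HeLa MTT assay: 1 × 10^4 cells/well, test compound 0–100 μM, but exposure 3 d. Freshly prepared MTT (5 mg/mL) added for 4 h; absorbance at 570 nm (reference 630 nm). Triplicate; IC50 as 50% growth inhibition.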

[3] = stability in solution; assay type: physicochemical; conditions: in solution (dichloromethane for 4)
[4] = tested on: panel of 60 cancer cell lines; experiment: DTP; assay type: cell-based; conditions: for TGI range / TGI Δ: 60 cell lines (log scale)
[5] = in vivo hollow fiber studies
[6] = tested on: RPMI-8226; experiment: DTP 60-cell-line panel: RPMI-8226; assay type: cell-based; conditions: leukemia RPMI-8226, Tables 3, 4
[7] = tested on: leukemia SR cell line; experiment: DTP 60-cell-line panel: SR; assay type: cell-based
[8] = tested on: A549/ATCC; experiment: DTP 60-cell-line panel: A549/ATCC; assay type: cell-based; conditions: nonsmall cell lung A549/ATCC, Tables 3, 4
[9] = tested on: COLO 205; experiment: DTP 60-cell-line panel: COLO 205; assay type: cell-based; conditions: colon COLO205
[10] = tested on: KM12; experiment: DTP 60-cell-line panel: KM12; assay type: cell-based; conditions: colon KM12; Table 3
[11] = tested on: UACC-62; experiment: DTP 60-cell-line panel: UACC-62; assay type: cell-based; conditions: melanoma UACC-62
[12] = tested on: OVCAR-3; experiment: DTP 60-cell-line panel: OVCAR-3; assay type: cell-based; conditions: ovarian OVCAR-3, Table 3
[13] = tested on: RXF393; experiment: DTP 60-cell-line panel: RXF393; assay type: cell-based; conditions: renal RXF393, Table 3
[14] = tested on: IGROV ovarian cell line; conditions: cited from earlier work

`S=C([S][Au][PH](c1ccccc1)(c1ccccc1)c1ccccc1)n1cccn1` [Compound 1, Pyrazolyl-1-dithiocarbamato-triphenylphosphinogold(I)] gave an IC50 [1] of 2.56 ± 0.12 µM and an IC50 [2] of 9.05 ± 3.5 µM.
For `Cc1cc(C)n(C(=S)[S][Au-][P+](c2ccccc2)(c2ccccc2)c2ccccc2)n1` [Compound 2, 3,5-dimethylpyrazolyl-1-dithiocarbamato-triphenylphosphinogold(I)], the IC50 [1] was 2.63 ± 0.1 µM and the IC50 [2] was 9.53 ± 3.18 µM.
Work on `S=C([S][Au][PH](c1ccccc1)(c1ccccc1)c1ccccc1)n1ncc2ccccc21` [Compound 3, Indazolyl-1-dithiocarbamato-triphenylphosphinogold(I)] yielded an IC50 [1] of 2.56 ± 0.17 µM and an IC50 [2] of 14 ± 10.5 µM.
For `S=C([S][Au][PH](CC[PH]([Au][S]C(=S)n1cccn1)(c1ccccc1)c1ccccc1)(c1ccccc1)c1ccccc1)n1cccn1` [Compound 4, Bis-(pyrazolyl-1-dithiocarbamato)-bis-(diphenylphosphino)ethane Dinuclear Gold(I)], the stability in solution [3] was “readily transforming to the Au18 cluster”.
Compound `S=C([S][Au][PH](CCC[PH]([Au][S]C(=S)n1cccn1)(c1ccccc1)c1ccccc1)(c1ccccc1)c1ccccc1)n1cccn1` [Compound 7, Bis(pyrazol-1-yldithiocarbamato)-bis-(diphenylphosphino)propane Dinuclear Gold(I)] has an IC50 [1] of 3.07 ± 0.48 µM and an IC50 [2] of 7.05 ± 2.02 µM.
`Cc1cc(C)n(C(=S)[S][Au-][P+](CCC[P+]([Au-][S]C(=S)n2nc(C)cc2C)(c2ccccc2)c2ccccc2)(c2ccccc2)c2ccccc2)n1` [Compound 8, Bis(3,5-dimethylpyrazol-1-yldithiocarbamato)-bis-(diphenylphosphino)propane Dinuclear Gold(I)] showed an IC50 [1] of 6.96 ± 0.51 µM and an IC50 [2] of 6.13 ± 2.92 µM.
`S=C([S][Au-][P+](CCC[P+]([Au-][S]C(=S)n1ncc2ccccc21)(c1ccccc1)c1ccccc1)(c1ccccc1)c1ccccc1)n1ncc2ccccc21` [Compound 9, Bis(indazol-1-yldithiocarbamato)-bis-(diphenylphosphino)propane Dinuclear Gold(I)] gave an IC50 [1] of 3.38 ± 0.3 µM and an IC50 [2] of 18.5 ± 3.88 µM.
`S=C([S][Au-][P+](CCCCCC[P+]([Au-][S]C(=S)n1cccn1)(c1ccccc1)c1ccccc1)(c1ccccc1)c1ccccc1)n1cccn1` [Compound 10, Dinuclear Bis(pyrazol-1-yldithiocarbamato)-bis-(diphenylphosphino)hexane Gold(I)] gave an IC50 [1] of 0.51 ± 0.08 µM, an IC50 [2] of 18.9 ± 5.66 µM and a TGI range [4] of 2.28. For the same compound, the “TGI Δ” value [4] was 1.92, the activity in vivo [5] was “not so great” and the GI50 [6] was 0.19 µM. The TGI [6] was 0.53 µM, the CC50 ([6]; read-out: LC50) was over 100 µM and the GI50 ([7]; Tables 3, 4) was 0.19 µM. The TGI ([7]; Tables 3, 4) was 2.41 µM, the CC50 ([7]; read-out: LC50, Tables 3, 4) was over 100 µM and the GI50 [8] was 0.38 µM. It also gave a TGI [8] of over 100 µM, a CC50 ([8]; read-out: LC50) of over 100 µM and a TGI ([9]; Table 3) of over 100 µM. It also gave a GI50 ([9]; Tables 3, 4) of 0.31 µM, a CC50 ([9]; read-out: LC50, Tables 3, 4) of over 100 µM and a GI50 [10] of 0.43 µM. It also gave a TGI [10] of 1.73 µM, a TGI ([11]; Table 3) of over 100 µM and a GI50 ([11]; Tables 3, 4) of 0.38 µM. It also gave a CC50 ([11]; read-out: LC50, Tables 3, 4) of over 100 µM, a GI50 [12] of 0.7 µM and a TGI [12] of 14.20 µM. For the same compound, the CC50 ([12]; read-out: LC50) was over 100 µM, the CC50 ([13]; read-out: LC50) was over 100 µM and the GI50 [13] was 0.45 µM.
Work on `Cc1cc(C)n(C(=S)[S][Au][PH](CCCCCC[PH]([Au][S]C(=S)n2nc(C)cc2C)(c2ccccc2)c2ccccc2)(c2ccccc2)c2ccccc2)n1` [Compound 11, Dinuclear Bis(3,5-dimethylpyrazol-1-yldithiocarbamato)-bis-(diphenylphosphino)hexane Gold(I)] yielded an IC50 [1] of 0.14 ± 0.01 µM, an IC50 [2] of 18.2 ± 15.9 µM and a TGI range [4] of 2.38. The “TGI Δ” value [4] was 1.87, the “GI50 MG-MID” value ([4]; median over 60 cell lines (log scale)) was “–6.25” and the activity in vivo [5] was “could not be delivered to the targets; also recorded: not so great”.
For `S=C([S][Au-][P+](CCCCCC[P+]([Au-][S]C(=S)n1ncc2ccccc21)(c1ccccc1)c1ccccc1)(c1ccccc1)c1ccccc1)n1ncc2ccccc21` [Compound 12, Dinuclear Bis(indazol-1-yldithiocarbamato)-bis-(diphenylphosphino)hexane Gold(I)], the IC50 [1] was 4.04 ± 0.49 µM and the IC50 [2] was 37.7 ± 12.6 µM.
For `CCN(CC)C(=S)[S][Au][PH](CC)(CC)CC` [[(Et3P)Au(S2CNEt2)]], the ID50 [14] is given as 0.012 µg/mL.
`N.N.[Cl][Pt][Cl]` [cis-platin, reference compound] showed an IC50 [1] of 0.45 ± 0.09 µM.
